A short description of data set [1]: Resistance ratio of EC90 for NS5A in HCV genotype 3a infected in HuH7 replicon cells to EC90 for NS5A in HCV genotype 1a infected in HuH7 replicon cells. In kind it is cell-based. (In general: In antiviral work, replicon cells carry a viral genome segment that copies itself.)
A short description of data set [2]: Resistance ratio of EC90 for NS5A in HCV genotype 1b infected in HuH7 replicon cells to EC90 for NS5A in HCV genotype 1a infected in HuH7 replicon cells. In kind it is cell-based.
The nature of data set [3]: Tmax in Wistar Han rat at 300 mg/kg, po by LC/MS method. In kind it is ADME, organism-based. Particulars: in vivo. In a few lines:
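Single rising oral dose study in fed male Wistar Han rats, dosed PO in 10% TWEEN at the indicated doses. Plasma was obtained by centrifuging the blood, and compound levels were determined by LC/MS.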

Data set [4] is described as follows: Resistance ratio of EC90 for NS5A A30T mutant in HCV genotype 3a infected in HuH7 replicon cells to EC90 for NS5A in HCV genotype 1a infected in HuH7 replicon cells. In kind it is cell-based.
In data set [5] the target is T1, Nonstructural protein 5A (Hepatitis C virus) (UniProt Q5L478).
T1 sequence (whole entry): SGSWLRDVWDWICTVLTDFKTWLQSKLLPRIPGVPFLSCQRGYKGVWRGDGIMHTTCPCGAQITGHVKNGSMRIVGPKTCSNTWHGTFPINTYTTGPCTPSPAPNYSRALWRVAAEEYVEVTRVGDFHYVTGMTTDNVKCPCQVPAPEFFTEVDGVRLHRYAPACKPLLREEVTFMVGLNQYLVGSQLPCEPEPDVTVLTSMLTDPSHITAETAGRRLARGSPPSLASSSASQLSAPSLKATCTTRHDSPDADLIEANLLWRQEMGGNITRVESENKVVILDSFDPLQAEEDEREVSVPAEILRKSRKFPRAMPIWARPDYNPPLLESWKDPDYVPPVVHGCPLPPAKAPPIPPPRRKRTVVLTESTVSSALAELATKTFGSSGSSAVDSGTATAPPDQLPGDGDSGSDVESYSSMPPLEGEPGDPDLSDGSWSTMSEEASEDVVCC
The data set can be described thus: Inhibition of NS5A L31M mutant in HCV genotype 2a infected in HuH7 replicon cells assessed as decrease in viral replication after 3 days by RT-PCR method. In kind it is cell-based. To be noted: Hepatitis C virus subtype 2a.

Data set [6] can be described thus: Resistance ratio of EC90 for NS5A L31I mutant in HCV genotype 1b infected in HuH7 replicon cells to EC90 for NS5A in HCV genotype 1a infected in HuH7 replicon cells. In kind it is cell-based.
The subject of data set [7] is Hepatitis C virus subtype 1a. The data set can be described thus: Resistance ratio of EC90 for NS5A Q30R mutant in HCV genotype 1a infected in HuH7 replicon cells to EC90 for NS5A in HCV genotype 1a infected in HuH7 replicon cells. In kind it is cell-based.
For data set [8], the target named is T1, Nonstructural protein 5A (Hepatitis C virus). The data set can be described thus: Inhibition of NS5A A30K mutant in HCV genotype 3a infected in HuH7 replicon cells assessed as decrease in viral replication after 3 days by RT-PCR method. To be noted: Hepatitis C virus subtype 3a. In kind it is cell-based.
In data set [9] the test system is Nonstructural protein 5A (Hepatitis C virus), Q5L478 [UNDEFINED MUTATION]. The data set can be described thus: Inhibition of NS5A L31M/Y93C double mutant in HCV genotype 1a infected in HuH7 replicon cells assessed as decrease in viral replication after 3 days by RT-PCR method. Particulars: Hepatitis C virus subtype 1a. In kind it is cell-based.
A short description of data set [10]: Resistance ratio of EC90 for NS5A L30H mutant in HCV genotype 4a infected in HuH7 replicon cells to EC90 for NS5A in HCV genotype 1a infected in HuH7 replicon cells. In kind it is cell-based.
The target of data set [11] is T1, Nonstructural protein 5A (Hepatitis C virus). The data set can be described thus: Inhibition of NS5A F28L mutant in HCV genotype 2a infected in HuH7 replicon cells assessed as decrease in viral replication after 3 days by RT-PCR method. In kind it is cell-based. To be noted: Hepatitis C virus subtype 2a.
For data set [12], the system named is T2, Nonstructural protein 5A (Hepatitis C virus), Q5L478 [L28M,Y93H].
T2 sequence (whole entry): T1 sequence (whole entry) with L28M, Y93H
The data set can be described thus: Inhibition of NS5A L28M/Y93H double mutant in HCV genotype 1b infected in HuH7 replicon cells assessed as decrease in viral replication after 3 days by RT-PCR method. In kind it is cell-based. Particulars: Hepatitis C virus subtype 1b.

Data set [13] in a line: Drug level in Beagle dog at 5 mg/kg, po measured at 24 hrs by LC/MS method. In kind it is ADME, organism-based, Canis lupus familiaris. To be noted: in vivo, read-out: Drug uptake. In a few lines:
(§1)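 Beagle dogs, two animals per dosing group. Oral dose was given in 10% TWEEN. Blood was collected and spun to plasma, and plasma compound levels were measured by LC/MS.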

Data set [14] is described as follows: Cmax in Beagle dog at 5 mg/kg, po by LC/MS method. In kind it is ADME, organism-based, Canis lupus familiaris. The arrangement: dose 5 mg/kg, route oral. To be noted: in vivo. Summed up: as §1
Data set [15] deals with NS3 (Hepatitis C virus), A3EZJ3 [R155K]. The data set can be described thus: Inhibition of NS3 R155K mutant in HCV genotype 1a infected in HuH7 replicon cells assessed as decrease in viral replication after 3 days by RT-PCR method. Particulars: Hepatitis C virus subtype 1a. In kind it is cell-based.
Data set [16] concerns the target T1, Nonstructural protein 5A (Hepatitis C virus). The data set can be described thus: Inhibition of NS5A L31M mutant in HCV genotype 2b infected in HuH7 replicon cells assessed as decrease in viral replication after 3 days by RT-PCR method. In kind it is cell-based. To be noted: Hepatitis C virus subtype 2b.
Data set [17] in a line: Clearance in Wistar Han rat at 2 mg/kg, iv by LC/MS method. Particulars: in vivo. In kind it is ADME, organism-based. In a few lines: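 Male Wistar Han rats, two per group, dosed IV at 2 mg/kg in 60% PEG200. Plasma was obtained by centrifuging the blood, and compound concentrations were measured by LC/MS.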

Positions count from the first letter of the chain named.

The results in this text go back to ChEMBL document CHEMBL4177770, “Discovery of MK-6169, a Potent Pan-Genotype Hepatitis C Virus NS5A Inhibitor with Optimized Activity against Common Resistance-Associated Substitutions” (J Med Chem, 2018).

The term Tmax denotes the time at which the peak concentration occurs. As usually defined, the EC90 is the concentration at which the effect reaches the 90% level. The term Cmax denotes the maximum level reached in the sampled fluid or tissue. Usually clearance stands for a measure of how efficiently the substance is removed, as volume per time. On to `COC(=O)N[C@H](C(=O)N1CCC[C@H]1c1ncc(-c2cc(F)c3c(c2)O[C@@H](c2ccc(C4CC4)s2)n2c-3cc3cc(-c4cnc([C@@H]5CCCN5C(=O)[C@@H](NC(=O)OC)[C@@H]5CCOC(C)(C)C5)[nH]4)ccc32)[nH]1)C(C)C`, for which the Ratio in data set [1] amounted to 2; in data set [2], 1; in data set [4], 1; in data set [6] it was 5; in data set [7], 28; in data set [10], 17. In data set [3], the Tmax is 5 h. In addition, the EC90 in [5] was determined as 0.025 nM; in data set [8], 0.018 nM; in data set [9], 0.18 nM; in data set [11], 0.0005 nM; in data set [12], 0.065 nM; in data set [15], 0.0019 nM. Moreover, the EC90 in [16] turned out to be 0.018 nM. Also, in data set [13], the concentration at 24 h came to 29 nM. Besides, the peak level in data set [14] (Cmax) was 660 nM. The molecule also gave a clearance in [17] of 7 mL/min/kg.
